In ChEMBL document CHEMBL1144887, “Indanylidenes. 1. Design and synthesis of (E)-2-(4,6-difluoro-1-indanylidene)acetamide, a potent, centrally acting muscle relaxant with antiinflammatory and analgesic activity” (J Med Chem, 2003):

Experiments:
[1] = Effective dose required to produce analgesic activity in the phalanges algesia assay by oral administration; type: functional
[2] = Effective dose required to produce analgesic activity in the adjuvant arthritis hyperalgesia assay by oral administration; type: functional
Rattus norvegicus [3] = test: Effective dose required for muscle relaxation after oral administration in Wistar rats by pull-up test
Rattus norvegicus [4] = test: Antiinflammatory activity in edema by Carrageenan pleurisy assay by oral administration; type: functional
Procedure, shortened: (§1)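 Rat carrageenan pleurisy, 3 h. Compounds given orally, with separate read-outs for pleural cell counts and edema. ED50 reported in mg/kg po. Each compound tested two or three times; average variation approximately 10%.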

Mus musculus [5] = organism: Mus musculus; test: Effective dose required to produce analgesic activity was measured by mouse hot plate assay; type: functional
Mus musculus [6] = test: (§2) Percent effect profile muscle relaxation at 100 mg/kg by intraperitoneal administration in mouse using Straub-tail (ST) assay; type: functional; settings: ip
Procedure, shortened: (§3)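 Mouse morphine-induced Straub tail assay, scoring inhibition of sacro-coccygeus dorsalis contraction. Single ip dose of 100 mg/kg; percent effect reported. Compounds above 50% inhibition were then tested orally.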

Mus musculus [7] = test: as §2; type: functional; settings: ip; procedure, shortened: as §3; remark: listed apart in the source
Mus musculus [8] = test: Effective dose required for muscle relaxation by oral administration in mouse using Straub-tail (ST) assay.; type: functional
Procedure, shortened: (§4)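 Mouse morphine-induced Straub tail assay, scoring inhibition of sacro-coccygeus dorsalis contraction. Dosed ip or po, generally at a minimum of three doses with N = 6 animals per dose group.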

Rattus norvegicus [9] = test: Effective dose required for muscle relaxation after oral administration in Lewis rats by pull-up test
Rattus norvegicus [10] = test: Effective dose required for sedation in Wistar rats evaluated by loss of righting reflex by oral administration; type: functional
Procedure, shortened: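 Sedation in Wistar rats scored as loss of righting reflex (ability to stay upright) after oral dosing. ED50 reported in mg/kg po.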

[11] = target: T1, Amine oxidase [flavin-containing] A (Homo sapiens, UniProt P21397); test: Inhibitory concentration against Monoamine oxidase A (MAO-A)
T1 sequence (P21397 whole entry): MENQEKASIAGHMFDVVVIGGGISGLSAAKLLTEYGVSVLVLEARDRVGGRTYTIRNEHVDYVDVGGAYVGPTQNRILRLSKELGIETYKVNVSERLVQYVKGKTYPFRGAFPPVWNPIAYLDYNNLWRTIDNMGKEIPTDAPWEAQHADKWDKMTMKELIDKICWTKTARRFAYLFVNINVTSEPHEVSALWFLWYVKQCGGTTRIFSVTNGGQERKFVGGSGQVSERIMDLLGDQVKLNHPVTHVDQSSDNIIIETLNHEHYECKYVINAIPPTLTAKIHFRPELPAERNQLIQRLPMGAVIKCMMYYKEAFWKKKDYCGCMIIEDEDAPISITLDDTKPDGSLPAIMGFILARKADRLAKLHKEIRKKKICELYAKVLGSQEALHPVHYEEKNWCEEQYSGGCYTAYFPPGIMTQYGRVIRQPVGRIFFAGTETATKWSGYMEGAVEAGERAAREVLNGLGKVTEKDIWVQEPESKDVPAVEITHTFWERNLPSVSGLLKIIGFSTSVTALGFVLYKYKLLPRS

Rattus norvegicus [12] = test: Antiinflammatory activity in cells by Carrageenan pleurisy assay by oral administration; type: functional; procedure, shortened: as §1
Rattus norvegicus [13] = test: Effective dose required for analgesic activity by trypsin-induced hyperalgesia assay at 20 mg/kg by oral administration in rats; type: functional
Procedure, shortened: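 Rat trypsin-induced hyperalgesia (mild analgesia) with oral dosing. ED50 reported in mg/kg po. Each compound tested two or three times; average variation approximately 5%.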

[14] = target: T2, Amine oxidase [flavin-containing] B (Homo sapiens, UniProt P27338); test: Inhibitory concentration against Monoamine oxidase B (MAO-B)
T2 sequence (P27338 whole entry): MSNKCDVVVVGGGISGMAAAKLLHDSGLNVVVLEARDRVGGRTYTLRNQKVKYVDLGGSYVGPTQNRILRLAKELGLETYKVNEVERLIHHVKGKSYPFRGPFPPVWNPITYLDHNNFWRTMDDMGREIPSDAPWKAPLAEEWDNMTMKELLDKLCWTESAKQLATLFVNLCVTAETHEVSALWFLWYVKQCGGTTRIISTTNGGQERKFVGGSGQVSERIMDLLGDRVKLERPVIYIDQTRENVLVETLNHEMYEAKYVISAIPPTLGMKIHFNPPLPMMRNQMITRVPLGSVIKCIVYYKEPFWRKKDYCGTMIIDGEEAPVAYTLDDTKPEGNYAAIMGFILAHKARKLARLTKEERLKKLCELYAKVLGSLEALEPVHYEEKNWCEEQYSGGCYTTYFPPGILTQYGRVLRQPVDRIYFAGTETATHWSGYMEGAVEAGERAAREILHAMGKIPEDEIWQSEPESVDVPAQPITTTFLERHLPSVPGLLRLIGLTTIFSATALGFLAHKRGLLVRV

Rattus norvegicus [15] = test: Effective dose required to produce analgesic activity in the trypsin hyperalgesia assay by oral administration
Mus musculus [16] = test: Evaluated for sedation in mice by loss of righting reflex up to a dose of 200 mg/kg by oral administration; No loss of righting reflex; type: functional, organism-based; set-up: dose 200 mg/kg
Rattus norvegicus [17] = test: Percent inhibition for analgesic activity by trypsin-induced hyperalgesia assay at 20 mg/kg by oral administration in rats; type: functional
Procedure, shortened: (§5)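 Rat trypsin-induced hyperalgesia (mild analgesia). Percent inhibition at a single oral dose of 20 mg/kg. Each compound tested two or three times; average variation approximately 5%.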

Mus musculus [18] = test: Sedation caused by oral administration was estimated using rotarod (RR) assay.; type: functional
Procedure, shortened: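 Mouse rotorod test for sedation, oral dosing, generally at a minimum of three doses with N = 6 animals per dose group.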

Rattus norvegicus [19] = test: Percent inhibition for analgesic activity by trypsin-induced hyperalgesia assay at 20 mg/kg by oral administration in rats; ND is no data.; type: functional; procedure, shortened: as §5
Rattus norvegicus [20] = test: Percent inhibition for analgesic activity by trypsin-induced hyperalgesia assay at 20 mg/kg by oral administration in rats.; type: functional; procedure, shortened: as §5
Mus musculus [21] = test: Effective dose required for muscle relaxation by intraperitoneal administration in mouse using Straub-tail (ST) assay; type: functional; settings: ip; procedure, shortened: as §4
Mus musculus [22] = organism: Mus musculus; test: Ratio of rotarod to straub tail activity, which indicates the dose exhibiting muscle relaxant activity versus that producing sedation; type: functional
Procedure, shortened: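 Ratio of rotorod ED50 (po) to Straub tail ED50 (po), both measured in mice with oral dosing. Indicates separation between the muscle-relaxant dose and the sedating dose.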

Which ED50 [1] does the source give for NC(=O)/C=C1\CCc2c(F)cc(F)cc21 here?
The ED50 was 20 mg/kg.

What about the ED50 [2] of the same compound?
Its ED50 is 21 mg/kg.

And the ED50 (Rattus norvegicus [3])?
Its ED50 is 64 mg/kg.

And the ED50 (Rattus norvegicus [4])?
The ED50 was 15 mg/kg.

And the ED50 (Mus musculus [5])?
The ED50 was 30 mg/kg.

And the inhibition in vivo at 100 mg/kg (Mus musculus [6])?
Its inhibition in vivo at 100 mg/kg is 67%.

What about the inhibition in vivo at 100 mg/kg (Mus musculus [7]) of the same compound?
Its inhibition in vivo at 100 mg/kg is 100%.

And the ED50 (Mus musculus [8])?
Its ED50 is 69 mg/kg.

And the ED50 (Rattus norvegicus [9])?
Its ED50 is 18 mg/kg.

What about the ED50 (Rattus norvegicus [10]) of the same compound?
Its ED50 is 200 mg/kg.

What about the IC50 [11] of the same compound?
The IC50 was 11 µM.

What about the ED50 (Rattus norvegicus [12]) of the same compound?
The ED50 was 19 mg/kg.

And the ED50 (Rattus norvegicus [13])?
Its ED50 is 4 mg/kg.

What about the IC50 [14] of the same compound?
Its IC50 is 0.2 µM.

What about the ED50 (Rattus norvegicus [15]) of the same compound?
Its ED50 is 22 mg/kg.

And the ED50 (Mus musculus [16])?
Its ED50 is “No loss of righting reflex”.

What about the inhibition in vivo at 20 mg/kg (Rattus norvegicus [17]) of the same compound?
The inhibition in vivo at 20 mg/kg was 100%.

And the ED50 (Mus musculus [18])?
The ED50 was 138 mg/kg.

With Cc1ccc2c(c1)/C(=C/C(N)=O)CC2 as the compound, how does the inhibition in vivo at 100 mg/kg (Mus musculus [7]) read?
The inhibition in vivo at 100 mg/kg was 33%.

And the inhibition in vivo at 20 mg/kg (Rattus norvegicus [19])?
Its inhibition in vivo at 20 mg/kg is 14%.

Which inhibition in vivo at 20 mg/kg (Rattus norvegicus [20]) does the source give for NC(=O)/C=C1\CCc2ccccc21 here?
Its inhibition in vivo at 20 mg/kg is 88%.

And the ED50 (Mus musculus [21])?
Its ED50 is 31 mg/kg.

And the Ratio (Mus musculus [22])?
Its Ratio is 1.5.

And the ED50 (Mus musculus [8])?
The ED50 was 108 mg/kg.

What about the ED50 (Rattus norvegicus [13]) of the same compound?
Its ED50 is 9 mg/kg.

And the ED50 (Mus musculus [18])?
Its ED50 is 164 mg/kg.
